Assay results gathered from unrelated publications.
Lines come from different studies, so protocols differ.
Target: Mitogen-activated protein kinase kinase kinase 10 (MAP3K10, Homo sapiens, UniProt Q02779)

Compound	observed	action	method	tested at	endpoint	value
COc1cccc2c(NCc3ccccc3)nc(-n3c(N)nc4ccccc43)nc12	target engagement in cells	inhibitor	chemoproteomics	20 mM	inhibition	17.4%
CCCOc1ccc([C@@H]2[C@@H](C(=O)O)[C@H](c3ccc4c(c3)OCO4)CN2CC(=O)Nc2c(CC)cccc2CC)cc1	cell-free assay		competition with immobilised ligand	1 µM	remaining binding	100%
CNC(=O)c1cc(Oc2ccc(NC(=O)Nc3ccc(Cl)c(C(F)(F)F)c3)cc2)ccn1	cell-free assay			0.5 µM	remaining signal	104%
O=C(N1CCS(=O)(=O)CC1)N1C[C@H](c2ccc(OC(F)(F)F)cc2)C[C@H](c2nc(C3CC3)no2)C1	cell-free assay		competition with immobilised ligand	1 µM	remaining binding	99%
Cc1ccc(C(=O)Nc2ccc(CN3CCN(C)CC3)c(C(F)(F)F)c2)cc1C#Cc1cnc2cccnn12	enzyme activity	inhibitor		23.5 nM	remaining activity	69%
CC(C)(C)c1nc(-c2cccc(NS(=O)(=O)c3c(F)cccc3F)c2F)c(-c2ccnc(N)n2)s1	enzyme activity	inhibitor	radiometric	1 µM	remaining activity	91%
CN1CC(Oc2cnc(C#N)cc2-c2ccn3nc(NC(=O)C4CC4)cc3c2)C1	enzyme activity	inhibitor		1 µM	inhibition	8%
Oc1ccc(-c2nc(-c3ccncc3)c(-c3ccc(F)cc3)[nH]2)cc1	cell-free assay			0.5 µM	remaining signal	32.8%
C[C@@H]1CN(c2cc(-c3n[nH]c4ccc(OC5(C)CC5)cc34)ncn2)C[C@H](C)O1	cell-free assay		competition with immobilised ligand	0.1 µM	remaining binding	100%
CCN(CC)CCNC(=O)c1c(C)[nH]c(/C=C2\C(=O)Nc3ccc(F)cc32)c1C	cell-free assay			0.5 µM	remaining signal	104%
CC(C)(O)[C@H]1CC[C@H](Nc2ccc3ncc(-c4cccc(C(F)(F)F)c4)n3n2)CC1	enzyme activity	inhibitor		1 µM	remaining activity	85%
C[C@H](NC(=O)c1cnc2n1[C@](C)(Cc1ccc(C#N)cc1)C(=O)N2c1cc(Cl)c(F)c(Cl)c1)C(=O)NC1(c2ccccn2)CC1	cell-free assay		competition with immobilised ligand	1 µM	remaining binding	100%
O=C(Nc1cnn(-c2csc(C(=O)NC3COC3)c2)c1)Nc1c(F)cccc1Cl	enzyme activity	inhibitor		5 µM	remaining activity	94.3%
Clc1ccc(Nc2nnc(Cc3ccncc3)c3ccccc23)cc1	cell-free assay			0.5 µM	remaining signal	110%
c1ccc(CNc2nc(N3CCOc4ccccc43)nc3c2CCCC3)cc1	target engagement in cells	inhibitor	chemoproteomics	20 mM	inhibition	14.1%
N#CCCc1ccc2c(c1)-c1[nH]c3ccc([N+](=O)[O-])cc3c1CC(=O)N2	cell-free assay			0.5 µM	remaining signal	30%
O=C1NC(c2ccccn2)Sc2ccccc21 (centres unmarked)	cell-free assay		competition with immobilised ligand	1 µM	remaining binding	94%
